Source: paper PMC7042484 (Redox Biology, 2020)
“Also recorded” adds a separate entry of the source.

Key:
[1] = MCLA auto-oxidation assay; settings: 100 μM compound
[2] = biological target: T1, human NOX2 (Homo sapiens, UniProt P04839); assay: Initial evaluation on NOX2 membrane preparations; assay type: biochemical; settings: for inhibition of NOX2 (in words): 100 μM compound, membranes
T1 sequence (P04839 2-570 limits assumed): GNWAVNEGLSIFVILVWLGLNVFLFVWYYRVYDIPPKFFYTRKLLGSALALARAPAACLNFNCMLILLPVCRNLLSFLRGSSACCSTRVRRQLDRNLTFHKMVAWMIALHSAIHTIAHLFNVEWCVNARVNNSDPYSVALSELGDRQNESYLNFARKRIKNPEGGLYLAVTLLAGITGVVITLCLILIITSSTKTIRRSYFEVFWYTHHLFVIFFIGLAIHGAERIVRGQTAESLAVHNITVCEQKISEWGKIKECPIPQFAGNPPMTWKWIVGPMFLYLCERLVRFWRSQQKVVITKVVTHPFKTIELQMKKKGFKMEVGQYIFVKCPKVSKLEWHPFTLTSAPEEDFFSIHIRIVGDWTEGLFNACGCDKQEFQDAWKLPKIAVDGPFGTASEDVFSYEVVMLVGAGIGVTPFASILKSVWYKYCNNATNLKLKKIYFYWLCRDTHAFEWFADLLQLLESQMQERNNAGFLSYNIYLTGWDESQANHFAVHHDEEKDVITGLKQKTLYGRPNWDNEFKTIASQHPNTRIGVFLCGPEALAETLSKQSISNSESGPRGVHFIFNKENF
T1 sequence (P13498 2-195 partner limits assumed): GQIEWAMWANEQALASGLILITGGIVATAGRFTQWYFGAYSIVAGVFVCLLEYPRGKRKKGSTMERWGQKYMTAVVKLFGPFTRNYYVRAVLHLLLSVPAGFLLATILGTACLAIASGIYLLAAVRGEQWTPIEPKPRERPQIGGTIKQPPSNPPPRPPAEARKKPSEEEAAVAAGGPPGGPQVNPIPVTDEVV

[3] = biological target: T2, human NOX4 (Homo sapiens, UniProt Q9NPH5); assay: Initial evaluation on NOX4 membrane preparations; assay type: biochemical; settings: for inhibition of NOX4 (in words): 100 μM compound, membranes
T2 sequence (Q9NPH5 1-578): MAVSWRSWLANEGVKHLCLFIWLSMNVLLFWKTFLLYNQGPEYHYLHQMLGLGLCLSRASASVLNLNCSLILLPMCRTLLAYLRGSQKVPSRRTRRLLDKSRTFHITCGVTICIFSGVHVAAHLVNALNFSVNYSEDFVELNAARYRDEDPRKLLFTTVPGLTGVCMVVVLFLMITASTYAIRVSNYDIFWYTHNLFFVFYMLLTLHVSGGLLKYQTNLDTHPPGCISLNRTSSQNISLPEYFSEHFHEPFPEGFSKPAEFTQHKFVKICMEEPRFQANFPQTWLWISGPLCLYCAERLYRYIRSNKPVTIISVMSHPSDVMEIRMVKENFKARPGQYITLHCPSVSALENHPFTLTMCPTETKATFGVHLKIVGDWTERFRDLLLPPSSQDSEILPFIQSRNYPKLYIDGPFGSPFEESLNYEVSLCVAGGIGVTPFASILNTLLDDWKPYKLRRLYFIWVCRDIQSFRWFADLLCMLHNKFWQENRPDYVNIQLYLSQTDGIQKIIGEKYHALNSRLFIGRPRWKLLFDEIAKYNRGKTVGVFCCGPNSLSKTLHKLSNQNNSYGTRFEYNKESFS
T2 sequence (P13498 2-195 partner limits assumed): T1 sequence (P13498 2-195 partner limits assumed)
Outline: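 NOX4-p22 membranes from transfected HEK293 EBNA-1 cells, compound 100 μM, 10 min preincubation at 4 °C in PBS. Amplex Red: 100 μg membranes, 12.5 μM Amplex Red, 0.02 U/ml HRP, 40 μM FAD, started with 40 μM NADPH, ex 572/em 583 nm. CBA: 50 μg membranes, 20 μM FAD, then 200 μM coumarin boronic acid and 50 μM NADPH, ex 320/em 430 nm.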

[4] = biological target: T3, bacterial NOX5 (Cylindrospermum stagnale, UniProt K9WT99); assay: Initial evaluation on NOX5 membrane preparations; assay type: biochemical; settings: for inhibition of NOX5 (in words): 100 μM compound, membranes
T3 sequence (K9WT99 1-693): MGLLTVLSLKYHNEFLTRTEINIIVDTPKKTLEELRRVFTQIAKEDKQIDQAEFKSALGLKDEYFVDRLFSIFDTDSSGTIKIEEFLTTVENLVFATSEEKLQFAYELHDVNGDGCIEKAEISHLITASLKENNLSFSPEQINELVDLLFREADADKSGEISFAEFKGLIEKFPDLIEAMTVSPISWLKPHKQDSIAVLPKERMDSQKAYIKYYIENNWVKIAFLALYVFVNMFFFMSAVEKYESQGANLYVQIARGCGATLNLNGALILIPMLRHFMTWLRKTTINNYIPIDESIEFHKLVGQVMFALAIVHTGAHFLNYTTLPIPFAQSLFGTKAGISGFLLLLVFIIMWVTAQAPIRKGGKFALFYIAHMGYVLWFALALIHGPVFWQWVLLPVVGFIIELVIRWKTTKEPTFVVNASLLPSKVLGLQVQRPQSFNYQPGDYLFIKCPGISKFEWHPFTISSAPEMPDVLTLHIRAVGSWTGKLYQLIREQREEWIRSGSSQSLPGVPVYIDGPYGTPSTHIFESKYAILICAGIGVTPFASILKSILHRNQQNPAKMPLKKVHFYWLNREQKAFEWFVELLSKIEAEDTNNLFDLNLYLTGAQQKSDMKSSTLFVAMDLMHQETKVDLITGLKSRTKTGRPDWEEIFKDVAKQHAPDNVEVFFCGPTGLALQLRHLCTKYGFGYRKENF

[5] = biological target: xanthine oxidase (Bos taurus, UniProt P80457); assay: Xanthine Oxidase assay; assay type: biochemical; settings: 100 μM compound, hypoxanthine, Amplex Red/peroxidase
Sequence of xanthine oxidase (P80457 whole entry): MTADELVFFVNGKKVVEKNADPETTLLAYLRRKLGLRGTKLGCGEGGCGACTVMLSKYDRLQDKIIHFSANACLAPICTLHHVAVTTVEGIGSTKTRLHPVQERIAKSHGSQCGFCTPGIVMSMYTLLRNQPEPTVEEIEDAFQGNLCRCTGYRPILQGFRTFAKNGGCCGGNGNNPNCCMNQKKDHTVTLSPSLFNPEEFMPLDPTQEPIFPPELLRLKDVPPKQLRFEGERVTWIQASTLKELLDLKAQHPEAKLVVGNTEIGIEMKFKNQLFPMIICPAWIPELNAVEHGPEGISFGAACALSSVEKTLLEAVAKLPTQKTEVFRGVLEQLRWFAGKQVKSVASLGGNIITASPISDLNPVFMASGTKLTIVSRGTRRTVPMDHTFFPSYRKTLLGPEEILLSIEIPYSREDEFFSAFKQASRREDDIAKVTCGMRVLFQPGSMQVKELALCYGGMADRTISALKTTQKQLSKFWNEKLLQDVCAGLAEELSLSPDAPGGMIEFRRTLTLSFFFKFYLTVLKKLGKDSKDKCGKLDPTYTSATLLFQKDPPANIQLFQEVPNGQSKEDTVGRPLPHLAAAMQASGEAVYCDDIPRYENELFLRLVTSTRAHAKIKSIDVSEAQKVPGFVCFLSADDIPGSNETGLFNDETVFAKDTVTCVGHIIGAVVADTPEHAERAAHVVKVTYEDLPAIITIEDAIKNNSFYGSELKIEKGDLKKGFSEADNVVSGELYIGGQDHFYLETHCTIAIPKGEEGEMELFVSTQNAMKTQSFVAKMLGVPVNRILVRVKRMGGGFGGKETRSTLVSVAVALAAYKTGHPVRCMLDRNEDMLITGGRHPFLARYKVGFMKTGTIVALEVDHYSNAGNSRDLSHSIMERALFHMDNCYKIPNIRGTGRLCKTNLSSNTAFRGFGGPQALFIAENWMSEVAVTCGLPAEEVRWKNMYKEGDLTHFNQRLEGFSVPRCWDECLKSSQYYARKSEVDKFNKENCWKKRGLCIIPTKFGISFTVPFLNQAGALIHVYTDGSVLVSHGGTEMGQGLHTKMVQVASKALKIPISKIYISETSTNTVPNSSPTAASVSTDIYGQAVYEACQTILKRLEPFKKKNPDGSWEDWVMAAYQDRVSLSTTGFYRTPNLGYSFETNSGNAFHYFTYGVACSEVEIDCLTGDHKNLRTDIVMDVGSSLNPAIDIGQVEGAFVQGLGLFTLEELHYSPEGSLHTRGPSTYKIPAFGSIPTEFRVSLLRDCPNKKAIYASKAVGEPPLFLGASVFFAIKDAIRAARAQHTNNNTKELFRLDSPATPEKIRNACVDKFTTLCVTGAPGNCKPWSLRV
Outline: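 Compound (100 μM) with xanthine oxidase, 100 μM Amplex Red, 0.4 U/mL horseradish peroxidase and 0.2 mM hypoxanthine. 15 min at 37 °C; H2O2-derived resorufin read by fluorescence, ex 530/em 590 nm.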

[6] = test system: wild-type NOX5 dehydrogenase domain; assay: Thermal shift analysis on purified NOX5 dehydrogenase domain; assay type: binding, Cylindrospermum stagnale; settings: inflection temperature Ti, 35–95 °C
Outline: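 Wild-type purified NOX5 dehydrogenase domain, with or without ligand, heated from 35 °C to 95 °C over 3 min on a Tycho system; inflection temperature (Ti) determined.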

[7] = biological target: T4, wild-type dehydrogenase domain of NOX5 (Cylindrospermum stagnale, UniProt K9WT99); assay: Microscale thermophoresis binding assay on purified NOX5 dehydrogenase domain
T4 sequence (K9WT99 413-693): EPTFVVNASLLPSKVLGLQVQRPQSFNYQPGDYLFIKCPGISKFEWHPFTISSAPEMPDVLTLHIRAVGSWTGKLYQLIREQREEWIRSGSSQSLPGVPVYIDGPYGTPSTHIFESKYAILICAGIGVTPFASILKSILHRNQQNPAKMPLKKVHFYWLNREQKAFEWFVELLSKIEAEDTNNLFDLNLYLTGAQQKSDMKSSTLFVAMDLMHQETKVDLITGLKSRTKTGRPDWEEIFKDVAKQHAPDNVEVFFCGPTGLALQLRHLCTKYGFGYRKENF
Outline: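 Microscale thermophoresis with fluorescently labelled wild-type NOX5 dehydrogenase domain (~200 nM). Ligand given as 16 serial dilutions up to 6.4 mM in 50 mM Hepes, 240 mM NaCl, 0.5% glycerol, 250 μM FAD, 0.1% pluronic acid, pH 7.5. Incubated 10 min at 25 °C; recorded at 25 °C, red channel. Kd from binding isotherms, triplicate, standard deviation.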

[8] = biological target: T5, wild-type dehydrogenase domain of bacterial NOX5 (Cylindrospermum stagnale, UniProt K9WT99); assay: NADPH-depletion assay on purified wild-type NOX5 dehydrogenase domain; assay type: biochemical
T5 sequence (K9WT99 413-693): T4 sequence (K9WT99 413-693)

[9] = NADH-PMS superoxide-scavenging assay; settings: 100 μM compound, PMS-NADH/nitroblue tetrazolium
Outline: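 Non-enzymatic superoxide generation in 16 mM Tris-HCl pH 8.0 with 80 μM nitroblue tetrazolium and 70 μM NADH plus compound (100 μM). Started with 5 μM phenazine methosulfate; 5 min at 25 °C; A560. SOD as positive control; lower absorbance than the negative control scored as scavenging.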

[10] = test system: NOXs; assay: Initial evaluation of NOX inhibitors, isoform not specified; assay type: biochemical; settings: 100 μM compound
[11] = Amplex Red/peroxidase assay in the absence of a NOX enzyme; settings: 100 μM compound, no NOX enzyme, NADPH present
Outline: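 Compound (100 μM) added to the Amplex Red/horseradish peroxidase H2O2 read-out with NADPH present but no NOX membranes, to probe reagent interference. Resorufin fluorescence read on a plate reader.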

[12] = biological target: T3, bacterial NOX5; assay: MCLA assay on NOX5 membranes; assay type: biochemical
Outline: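 E. coli membranes carrying FLAG-(His)8-SUMO-tagged C. stagnale NOX5, 12 μg, in PBS with 1 mM CaCl2, 0.5 μM FAD and 1 μM MCLA. Compound (100 μM single point, or concentration series) 10 min at 25 °C. Started with 200 μM NADPH; chemiluminescence read. Membranes lacking NOX5 set noise level. IC50 by sigmoidal fit, % of untreated control.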

[13] = biological target: T1, human NOX2; assay: MCLA assay on NOX2 membranes; assay type: biochemical; settings: 100 μM compound
[14] = biological target: C-terminal mutant dehydrogenase domain of bacterial NOX5; assay: NADPH-depletion assay on C-terminal mutant NOX5 dehydrogenase domain; assay type: biochemical, Cylindrospermum stagnale; settings: uncompetitive, low-activity mutant of the dehydrogenase domain
[15] = biological target: full-length bacterial NOX5 (Cylindrospermum stagnale, UniProt K9WT99); assay: biochemical

Structure (SMILES)	inhibition of the hydrogen peroxide-producing activity of xanthine oxidase [5]	interference with MCLA auto-oxidation [1]	inhibition of NOX5 (in words) [4]	inhibition of NOX2 (in words) [2]	inhibition of NOX4 (in words) [3]	superoxide scavenging [9]	other results
C1CCC(C(CC2CCCCN2)C2CCCCC2)CC1 (stereo not drawn) [perhexiline]		interfered with the MCLA auto-oxidation	not against NOX5				inhibition at 100 µM ([2]; read-out: inhibition of NOX2): 40 to 70%; inhibition at 100 µM ([3]; read-out: inhibition of NOX4): 40 to 70%
CC1=C(O)C(=O)C=C2C1=CC=C1[C@@]2(C)CC[C@@]2(C)[C@@H]3C[C@](C)(C(=O)O)CC[C@]3(C)CC[C@]12C [celastrol]	powerful inhibitions	interfered with the MCLA auto-oxidation	full	full	full		stabilising effect in thermal shift analysis [6]: lack of any stabilising effect
Cc1ccc(C(=O)Nc2ccc(S(=O)(=O)O)c3cc(S(=O)(=O)O)cc(S(=O)(=O)O)c23)cc1NC(=O)c1cccc(NC(=O)Nc2cccc(C(=O)Nc3cc(C(=O)Nc4ccc(S(=O)(=O)O)c5cc(S(=O)(=O)O)cc(S(=O)(=O)O)c45)ccc3C)c2)c1 [suramin]			full	full	full	strong superoxide scavenger	Kd [7]: 52200 ± 1100 nM; Ki [8]: 390 ± 50 nM; stabilising effect in thermal shift analysis [6]: lack of any stabilising effect
CC(C)c1c(C(=O)Nc2ccccc2)c(-c2ccccc2)c(-c2ccc(F)cc2)n1CC[C@@H](O)C[C@@H](O)CC(=O)O [Atorvastatin]							inhibition at 100 µM ([4]; read-out: inhibition of NOX5): ~50%
CC1=CC(=O)c2c(O)cccc2C1=O [plumbagin]							pattern of NOX inhibition (in words) [10]: assay-dependent inhibitory activities
O=c1c2ccccc2[se]n1-c1ccccc1 [ebselen]	powerful inhibitions	substantial interference	full	full	full		interference on the Amplex Red/peroxidase assay [11]: substantial interference; stabilising effect in thermal shift analysis [6]: lack of any stabilising effect
O=c1[nH]c2ccccc2c2ccccc12 [phenanthridinone, 6(5H)-phenanthridinone]						mild scavenging activities	pattern of NOX inhibition (in words) [10]: assay-dependent inhibitory activities
CC1=NN(c2ccccc2)CC1 [3-methyl-1-phenyl-2-pyrazoline]	powerful inhibitions						
c1ccc2c(c1)[I+]c1ccccc1-2 [DPI, Diphenylene iodonium]	powerful inhibitions; also recorded: inhibits xanthine oxidase		full	full	full		IC50 [12]: 3280 ± 1320 nM; αKi [14]: 0.42 ± 0.06 µM; αKi ([8]; wild-type domain, exogenous FAD 300 μM): 127 ± 13 µM; Ki [15]: 980 ± 140 nM
CN(C)CCCN1c2ccccc2Sc2ccccc21 [promazine]	powerful inhibitions						

Now from value to compound, other results behind:

inhibition of the hydrogen peroxide-producing activity of xanthine oxidase [5]	Structure (SMILES)	interference with MCLA auto-oxidation [1]	inhibition of NOX5 (in words) [4]	inhibition of NOX2 (in words) [2]	inhibition of NOX4 (in words) [3]	superoxide scavenging [9]	other results
powerful inhibitions	OCCN1CCN(CCCN2c3ccccc3Sc3ccc(Cl)cc32)CC1 [perphenazine]					mild scavenging activities	
powerful inhibitions	OCCN1CCN(CCCN2c3ccccc3Sc3ccc(C(F)(F)F)cc32)CC1 [fluphenazine]					mild scavenging activities	
powerful inhibitions	CN(C)c1cccc(-c2c3c(=O)n(-c4ccccc4Cl)[nH]c3cc(=O)n2C)c1 [GKT137831]	substantial interference			strong NOX4 inhibitors		interference on the Amplex Red/peroxidase assay [11]: substantial interference; inhibition of NOX5 with the MCLA-based protocol (in words) ([12]; 100 μM compound, MCLA assay): moderately active; inhibition of NOX2 with MCLA (in words) [13]: moderately active
